These results are taken from PMC8716398 (Biochemical and Biophysical Research Communications, 2021).

Where two headings read alike, the source gives them in different places.

Assay [1] has as its target T1, 3CLpro (Severe acute respiratory syndrome coronavirus 2, UniProt P0DTD1). The class given is biochemical, SARS-CoV-2.
In assay [2] the target is T2, 3CLpro of SARS-CoV-2 (Severe acute respiratory syndrome coronavirus 2, UniProt P0DTD1). As to the kind of experiment: Analysis of inhibition type. The class given is biochemical.
Assay [3] deals with T1, 3CLpro. Kind of assay: Isothermal titration calorimetry. Further details: species or system SARS-CoV-2. The settings on record: KD of the secondary binding, ITC, two sets of independent sites model, 25 °C. The essentials:
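ITC was run at 25 °C in 10 mM HEPES pH 7.4 containing 2% DMSO. Test compound (2 mM, syringe) was injected stepwise into 40 μM 3CLpro in the cell, with 120 s between injections. A matching titration into buffer alone was subtracted. Integrated peak areas were fitted with a two-sets-of-independent-sites model.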
(In general: ITC needs no label: the signal is the heat of the interaction.)

Assay [4] addresses T1, 3CLpro. As to the kind of experiment: biochemical. The class given is binding, SARS-CoV-2.
The next assay deals with T3, Papain (Carica papaya, UniProt P00784).
T3 sequence (P00784 134-345): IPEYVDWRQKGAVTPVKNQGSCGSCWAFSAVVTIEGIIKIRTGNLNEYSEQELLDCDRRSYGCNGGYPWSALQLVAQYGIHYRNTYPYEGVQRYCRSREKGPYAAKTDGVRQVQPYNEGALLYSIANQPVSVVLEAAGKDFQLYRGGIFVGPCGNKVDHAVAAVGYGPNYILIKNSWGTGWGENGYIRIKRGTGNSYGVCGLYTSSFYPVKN
Kind of assay: Enzyme activity assay, hydrolytic activity of Papain. The class given is biochemical.

In a further assay the target is Proteinase K (Parengyodontium album, UniProt P06873). Kind of assay: Enzyme activity assay, hydrolytic activity of Proteinase K. The class given is biochemical.
The target in assay [5] is T1, 3CLpro. As to the kind of experiment: Surface plasmon resonance. The class given is binding, SARS-CoV-2. The settings on record: SPR, heterogeneous ligand model. Background: In SPR one partner is held on a chip, and binding of the other changes the refractive index at the surface.
Assay [6] concerns the target T2, 3CLpro of SARS-CoV-2. Kind of assay: Enzyme activity assay, hydrolytic activity of 3CLpro. The class given is biochemical.
Setting [7] is: HTS of ∼6000 compounds at 16.7 μM.

Chain of Proteinase K (P06873 106-384): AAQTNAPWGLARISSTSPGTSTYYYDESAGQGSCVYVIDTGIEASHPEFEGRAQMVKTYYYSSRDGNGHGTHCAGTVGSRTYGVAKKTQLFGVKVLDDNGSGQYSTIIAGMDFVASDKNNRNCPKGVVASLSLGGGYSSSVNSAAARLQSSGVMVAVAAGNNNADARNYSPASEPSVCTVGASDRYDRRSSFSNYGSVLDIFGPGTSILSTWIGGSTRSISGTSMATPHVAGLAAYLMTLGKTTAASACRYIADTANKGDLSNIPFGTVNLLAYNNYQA

`CCN(CC)C(=S)SSC(=S)N(CC)CC` [Disulfiram]: the “HTS outcome (potential 3CLpro inhibitor)” value on 3CLpro [1] (setting [7]) is “screened out”.

Consider `O=c1c2ccccc2[se]n1-c1ccccc1` [Ebselen], for which, at 3CLpro [1], the “HTS outcome (potential 3CLpro inhibitor)” value is listed as “screened out”.

As usually defined, the Ki is a dissociation constant, usually derived from enzyme kinetics or from competition with a known ligand. A low value points to a stronger hold on the target. Usually Kd stands for the concentration at which binding is half-saturated. The IC50 is the concentration at which inhibition is half-maximal. Higher therefore signals lower potency. `O=C(O)c1ccccc1-c1c2cc(Br)c(=O)cc-2oc2[c]([Hg+])c(O)c(Br)cc12` [Merbromin]: on 3CLpro of SARS-CoV-2 [2], the Ki amounted to 3.93 ± 1.41 µM. Moreover, the “mixed constant (Alpha)” value at 3CLpro of SARS-CoV-2 [2] (mixed model inhibition, global fit Eqn. (4)) came out at 3.77 ± 3.96. Further, the values for the Kd on 3CLpro [3] and at 3CLpro [4] were 67.8 µM and 11.8 ± 0.98 µM, respectively. Further, the IC50 against Papain is 8.03 µM; against Proteinase K, more than 70 µM; at 3CLpro of SARS-CoV-2 [6], 2.7 ± 0.17 µM. At 3CLpro [5] (first set), this compound yielded a ka1 of 694.6 ± 2.61 M⁻¹ s⁻¹. Moreover, the kd1 at 3CLpro [5] (first set) was 1.25 ± 0.01 × 10^−3 s^−1. The same compound showed a ka2 at 3CLpro [5] (second set) of 646.7 ± 3.98 M⁻¹ s⁻¹. Further, the kd2 on 3CLpro [5] (second set) is given as 16.25 ± 0.08 × 10^−3 s^−1.

As to `CCC(C)SSc1ncc[nH]1` (centres unmarked) [PX-12], on 3CLpro [1], the “HTS outcome (potential 3CLpro inhibitor)” value is listed as “screened out”.

Consider `CC(C)=CC[C@@H](O)C1=CC(=O)c2c(O)ccc(O)c2C1=O` [Shikonin], for which, on 3CLpro [1] (setting [7]), the “HTS outcome (potential 3CLpro inhibitor)” value is on record as “screened out”.

In the case of `Cn1sc(=O)n(Cc2ccccc2)c1=O` [TDZD-8], the “HTS outcome (potential 3CLpro inhibitor)” value on 3CLpro [1] (setting [7]) is “screened out”.

Regarding `O=c1sn(-c2cccc3ccccc23)c(=O)n1Cc1ccccc1` [Tideglusib], the “HTS outcome (potential 3CLpro inhibitor)” value at 3CLpro [1] (setting [7]) is recorded as “screened out”.
